Assay results collected from several papers.
Protocols differ between the studies behind these lines.

| Structure (SMILES) | target or system | assay | test system | conditions | endpoint | result |
| --- | --- | --- | --- | --- | --- | --- |
| O=[N+]([O-])NC(=S)NN=Cc1ccc(Br)cc1 | Leishmania tropica | parasite growth | J774.A1 | 72 h, intracellular, amastigote | IC50 | 1140 µM |
| COc1ncc(-c2cn([C@@H]3O[C@](F)(CO[P@@](=O)(N[C@@H](C)C(=O)OC(C)C)Oc4ccccc4)[C@@H](O)[C@H]3O)cn2)cn1 | Severe acute respiratory syndrome coronavirus 2 | viral replication, inhibitor | A549-ACE2 | 24 h | IC50 | > 100 µM |
| COc1ccc(C=NNC(=S)N[N+](=O)[O-])cc1OC | Leishmania tropica | parasite growth, MTT | – | 72 h, promastigote | IC50 | 865 µM |
| CC1=NN(c2ccc(C)c(C)c2)C(=O)/C1=N\Nc1cccc(-c2cccc(C(=O)O)c2)c1O | Severe acute respiratory syndrome coronavirus 2 | viral replication, inhibitor | Caco-2 | replicon | IC50 | 3.1 µM |
| COc1cnc(OC)n2nc(NS(=O)(=O)c3c(OCC(F)F)cccc3C(F)(F)F)nc12 | L02 | cell growth or viability, CCK-8 | – | 100 µM, 72 h | inhibition | 1.54% |
| COc1nc(N)ncc1-c1cn([C@@H]2O[C@](F)(CO[P@@](=O)(N[C@@H](C)C(=O)OC(C)C)Oc3ccccc3)[C@@H](OC(=O)C(C)C)[C@H]2OC(=O)C(C)C)cn1 | Severe acute respiratory syndrome coronavirus 2 | viral replication, inhibitor | A549-ACE2 | 24 h | IC50 | 12.5 µM |
| O=[N+]([O-])NC(=S)NN=Cc1ccc(F)cc1 | Leishmania tropica | parasite growth | J774.A1 | 72 h, intracellular, amastigote | IC50 | 186 µM |
| N.N.[Cl][Pt][Cl] | NALM-6 | cell growth or viability, ATP luminescence | – | 72 h | IC50 | 1.05 µM |
| Cc1c(O)cccc1C(=O)N[C@@H](CSc1ccccc1)[C@H](O)CN1C[C@H]2CCCC[C@H]2C[C@H]1C(=O)NC(C)(C)C | Severe acute respiratory syndrome coronavirus 2 | viral replication, inhibitor | Caco-2 | replicon | IC50 | 1.91 µM |
| COc1ncc(-c2cn([C@@H]3O[C@](F)(CO)[C@@H](O)[C@H]3O)cn2)c(OC)n1 | Severe acute respiratory syndrome coronavirus 2 | viral replication, inhibitor | A549-ACE2 | 24 h | IC50 | > 100 µM |
| Cc1ccc(NC(=O)C2(c3ccc4c(c3)OC(F)(F)O4)CC2)nc1-c1cccc(C(=O)O)c1 | Severe acute respiratory syndrome coronavirus 2 | viral replication, inhibitor | Calu-3 | replicon | IC50 | 0.458 µM |
| CCOC(=O)C1=C(CN2CCOCC2)NC(c2nccs2)=NC1c1ccc(F)cc1Br (centres unmarked) | Hepatitis B virus | viral replication, inhibitor, qPCR | HepDES19 | 72 h | EC50 | 0.04 µM |
| COc1ncncc1-c1cn([C@@H]2O[C@](F)(CO[P@@](=O)(N[C@@H](C)C(=O)OC(C)C)Oc3ccccc3)[C@@H](O)[C@H]2O)cn1 | Severe acute respiratory syndrome coronavirus 2 | viral replication, inhibitor | A549-ACE2 | 24 h | IC50 | > 100 µM |
| CC(=O)OCC(=O)[C@@]12OC3(CCCC3)O[C@@H]1C[C@H]1[C@@H]3CCC4=CC(=O)C=C[C@]4(C)[C@@]3(F)[C@@H](O)C[C@@]12C | Severe acute respiratory syndrome coronavirus 2 | viral replication, inhibitor | Caco-2 | replicon | IC50 | 3.37 µM |
